Source: ChEMBL document CHEMBL5724801, “EUbOPEN Chemogenomics Library - Multiplex” (2024)
Values joined by “and” are separate entries in the source; they are usually repeats but may differ in a detail not shown here. Identical values can stand only once.

Test system: Fibroblast
Assay: Multiplex assay against human fibroblast
Type: toxicity, cell-based
Summary of the method: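 Compound was added to live cells that had been stained at seeding with Hoechst33342, BioTracker Green Microtubule Cytoskeleton Dye, MitoTracker Red and Annexin V Alexa Fluor 680, and imaging followed on a CQ1 microscope at 37°C and 5% CO2. CellPathfinder machine-learning gating divided cells into Hoechst high-intensity objects or normal cells, normal cells into healthy, pyknosed or fragmented nuclei, and pyknosed cells into mitotic or apoptotic. Tubulin, mitochondrial-mass and membrane-permeability phenotypes are per cents of healthy-nucleus cells.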

[1] = 12 h, 1 µM, compound concentration 1 uM
[2] = 12 h, 10 µM, compound concentration 10 uM
[3] = 24 h, 1 µM, compound concentration 1 uM
[4] = 24 h, 10 µM, compound concentration 10 uM
[5] = 48 h, 1 µM, compound concentration 1 uM
[6] = 48 h, 10 µM, compound concentration 10 uM

## COc1cc2nc(N3CCN(C(=O)COc4c(OC)cccc4C(C)C)CC3)nc(N)c2cc1OC.Cl.Cl
[1]
  Population Apoptotic (%): 50% and 36%
  Population Fragmented Nuclei (%): 17% and 39%
  Population Healthy Nuclei (%): 51% and 42%
  Population Hoechst High Intensity Objects (%): 4% and 9%
  Population Membrane Permeable-Phenotype (%): 3% and 5%
  Population Mitochondria Different-Phenotype (%): 6% and 7%
  Population Mitotic Cells (%): 50% and 63%
  Population Normal (%): 95% and 90%
  Population Pyknosed Nuclei (%): 30% and 18%
  Population Tubulin-Different-Phenotype (%): 40% and 43%
  Total Cell Count: 123 and 182
[2]
  Population Apoptotic (%): 33% and 29%
  Population Fragmented Nuclei (%): 13% and 22%
  Population Healthy Nuclei (%): 47% and 46%
  Population Hoechst High Intensity Objects (%): 20% and 10%
  Population Membrane Permeable-Phenotype (%): 0% and 4%
  Population Mitochondria Different-Phenotype (%): 15% and 8%
  Population Mitotic Cells (%): 66% and 70%
  Population Normal (%): 79% and 89%
  Population Pyknosed Nuclei (%): 38% and 30%
  Population Tubulin-Different-Phenotype (%): 63% and 56%
  Total Cell Count: 346 and 283
[3]
  Population Apoptotic (%): 68% and 57%
  Population Fragmented Nuclei (%): 23% and 40%
  Population Healthy Nuclei (%): 58% and 42%
  Population Hoechst High Intensity Objects (%): 3% and 11%
  Population Membrane Permeable-Phenotype (%): 1% and 5%
  Population Mitochondria Different-Phenotype (%): 9% and 11%
  Population Mitotic Cells (%): 31% and 42%
  Population Normal (%): 96% and 88%
  Population Pyknosed Nuclei (%): 17%
  Population Tubulin-Different-Phenotype (%): 39% and 50%
  Total Cell Count: 128 and 180
[4]
  Population Apoptotic (%): 40% and 33%
  Population Fragmented Nuclei (%): 13% and 25%
  Population Healthy Nuclei (%): 45% and 40%
  Population Hoechst High Intensity Objects (%): 39% and 23%
  Population Membrane Permeable-Phenotype (%): 0% and 4%
  Population Mitotic Cells (%): 60% and 66%
  Population Normal (%): 60% and 76%
  Population Pyknosed Nuclei (%): 41% and 34%
  Population Tubulin-Different-Phenotype (%): 38% and 47%
  Total Cell Count: 344 and 273
[5]
  Population Apoptotic (%): 65% and 42%
  Population Fragmented Nuclei (%): 31% and 45%
  Population Healthy Nuclei (%): 51% and 43%
  Population Hoechst High Intensity Objects (%): 4% and 10%
  Population Membrane Permeable-Phenotype (%): 0% and 8%
  Population Mitochondria Different-Phenotype (%): 11% and 10%
  Population Mitotic Cells (%): 35% and 57%
  Population Normal (%): 96% and 89%
  Population Pyknosed Nuclei (%): 16% and 11%
  Population Tubulin-Different-Phenotype (%): 30% and 57%
  Total Cell Count: 125 and 193
[6]
  Population Apoptotic (%): 45% and 30%
  Population Fragmented Nuclei (%): 12% and 33%
  Population Healthy Nuclei (%): 45% and 33%
  Population Hoechst High Intensity Objects (%): 52% and 31%
  Population Membrane Permeable-Phenotype (%): 2% and 9%
  Population Mitochondria Different-Phenotype (%): 10% and 0%
  Population Mitotic Cells (%): 54% and 69%
  Population Normal (%): 47% and 68%
  Population Pyknosed Nuclei (%): 42% and 33%
  Population Tubulin-Different-Phenotype (%): 42% and 43%
  Total Cell Count: 358 and 311

## COc1c(Nc2ccc(S(C)(=O)=O)nc2C)ncnc1OC1CCN(C(=O)OC(C)C)CC1 [ADP-597]
[1]
  Population Apoptotic (%): 57% and 42%
  Population Fragmented Nuclei (%): 14% and 27%
  Population Healthy Nuclei (%): 71% and 40%
  Population Hoechst High Intensity Objects (%): 3% and 4%
  Population Membrane Permeable-Phenotype (%): 0% and 2%
  Population Mitochondria Different-Phenotype (%): 10% and 7%
  Population Mitotic Cells (%): 42% and 57%
  Population Normal (%): 96% and 95%
  Population Pyknosed Nuclei (%): 14% and 33%
  Population Tubulin-Different-Phenotype (%): 34% and 27%
  Total Cell Count: 133 and 105
[2]
  Population Apoptotic (%): 44% and 39%
  Population Fragmented Nuclei (%): 21% and 43%
  Population Healthy Nuclei (%): 58% and 27%
  Population Hoechst High Intensity Objects (%): 2%
  Population Membrane Permeable-Phenotype (%): 0% and 11%
  Population Mitochondria Different-Phenotype (%): 15% and 14%
  Population Mitotic Cells (%): 56% and 60%
  Population Normal (%): 97% and 98%
  Population Pyknosed Nuclei (%): 20% and 28%
  Population Tubulin-Different-Phenotype (%): 54% and 77%
  Total Cell Count: 127 and 100
[3]
  Population Apoptotic (%): 47% and 37%
  Population Fragmented Nuclei (%): 17% and 25%
  Population Healthy Nuclei (%): 67% and 50%
  Population Hoechst High Intensity Objects (%): 4% and 10%
  Population Membrane Permeable-Phenotype (%): 0% and 10%
  Population Mitochondria Different-Phenotype (%): 1% and 2%
  Population Mitotic Cells (%): 52% and 62%
  Population Normal (%): 95% and 89%
  Population Pyknosed Nuclei (%): 15% and 24%
  Population Tubulin-Different-Phenotype (%): 27% and 48%
  Total Cell Count: 146 and 109
[4]
  Population Apoptotic (%): 52% and 27%
  Population Fragmented Nuclei (%): 20% and 49%
  Population Healthy Nuclei (%): 60% and 31%
  Population Hoechst High Intensity Objects (%): 5% and 6%
  Population Membrane Permeable-Phenotype (%): 0% and 10%
  Population Mitochondria Different-Phenotype (%): 5% and 3%
  Population Mitotic Cells (%): 47% and 72%
  Population Normal (%): 94% and 93%
  Population Pyknosed Nuclei (%): 18% and 19%
  Population Tubulin-Different-Phenotype (%): 41% and 75%
  Total Cell Count: 131 and 99
[5]
  Population Apoptotic (%): 64% and 42%
  Population Fragmented Nuclei (%): 25% and 28%
  Population Healthy Nuclei (%): 63% and 51%
  Population Hoechst High Intensity Objects (%): 2% and 9%
  Population Membrane Permeable-Phenotype (%): 0% and 2%
  Population Mitochondria Different-Phenotype (%): 4% and 0%
  Population Mitotic Cells (%): 35% and 57%
  Population Normal (%): 97% and 90%
  Population Pyknosed Nuclei (%): 11% and 20%
  Population Tubulin-Different-Phenotype (%): 30% and 59%
  Total Cell Count: 152 and 102
[6]
  Population Apoptotic (%): 73% and 75%
  Population Fragmented Nuclei (%): 29% and 56%
  Population Healthy Nuclei (%): 58% and 36%
  Population Hoechst High Intensity Objects (%): 8% and 2%
  Population Membrane Permeable-Phenotype (%): 0% and 2%
  Population Mitochondria Different-Phenotype (%): 20% and 18%
  Population Mitotic Cells (%): 26% and 25%
  Population Normal (%): 91% and 97%
  Population Pyknosed Nuclei (%): 12% and 7%
  Population Tubulin-Different-Phenotype (%): 57% and 84%
  Total Cell Count: 131 and 108
